Experimental findings from ChEMBL document CHEMBL1157863, “Synthesis and antiviral activity of new acrylamide derivatives containing 1,2,3-thiadiazole as inhibitors of hepatitis B virus replication” (Eur J Med Chem, 2010) are described below.

The subject of data set [1] is Hepatitis B virus. Kind of data set: Antiviral activity against HBV infected in HepG2(2.2.15) cells assessed as inhibition of viral surface antigen secretion after 8 days by radio immunoassay. It counts as functional, organism-based. In a few lines: (§1)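 Confluent 2.2.15 cultures were dosed at several concentrations in RPMI 1640 with 2% FBS, with fresh medium and compound each day for 8 days and untreated cell controls. HBsAg and HBeAg secreted into the supernatant were quantified by radioimmunoassay kits.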

Data set [2] in a line: Cytotoxicity against human HepG2(2.2.15) cells after 9 days by neutral red dye uptake assay. The settings on record: read-out: TC50.
In data set [3] the test system is Hepatitis B virus. The data set can be described thus: Antiviral activity against HBV infected in HepG2(2.2.15) cells assessed as inhibition of viral DNA replication after 8 days by dot blot hybridization.
A short description of data set [4]: Selectivity index, ratio of TC50 for human HepG2(2.2.15) cells to IC50 for Hepatitis B virus DNA replication. It counts as toxicity.
Data set [5] relates to Hepatitis B virus. Kind of data set: Antiviral activity against HBV infected in HepG2(2.2.15) cells assessed as inhibition of viral early antigen secretion after 8 days by radio immunoassay. It counts as functional, organism-based. The settings on record: HepG2 2.2.15, 192 h. In a few lines: as §1
The nature of data set [6]: Selectivity index, ratio of TC50 for human HepG2(2.2.15) cells to IC50 for Hepatitis B virus early antigen secretion. The format is toxicity.
Where [7] appears, read: Hepatitis B virus, HepG2 2.2.15, 192 h, read-out: IC50.

The structures appear in SMILES notation. Converted amounts (≈) assume the structure as drawn.

The term IC50 denotes the concentration needed to halve the response being measured. On to `Cc1nnsc1C(=O)N/C(C(=O)N1CCCCC1)=C(\Br)c1ccccc1Cl`, for which the IC50 entry is “Not Active” with Hepatitis B virus [1] and 10.4 µg/mL (≈ 22.1 µM) in the data set on Hepatitis B virus [3] (setting [7]). In data set [2], the CC50 at 216 h is 86.2 µg/mL (≈ 184 µM). The selectivity ratio in data set [4] is 8.29.
Regarding `Cc1nnsc1C(=O)N/C(C(=O)N1CCCCC1)=C(\Br)c1ccccc1`, the IC50 result with Hepatitis B virus [1] and in the data set with Hepatitis B virus [3] (hepg2 2.2.15) was “Not Active” in each case. For the same compound, the CC50 at 216 h in data set [2] was determined as 111 µg/mL (≈ 255 µM).
In the case of `Cc1nnsc1/C=C(/NC(=O)c1ccccc1)C(=O)N1CCCCC1`, the IC50 entry with Hepatitis B virus [1] and with Hepatitis B virus [3] (hepg2 2.2.15) was “Not Active” in each case. Also, the CC50 at 216 h in data set [2] was found to be 231 µg/mL (≈ 648 µM).
As for `Cc1nnsc1C(=O)N/C(C(=O)N1CCOCC1)=C(\Br)c1snnc1C`, the 50% inhibitory concentration (IC50) entry with Hepatitis B virus [1] and in the data set with Hepatitis B virus [3] (hepg2 2.2.15) was “Not Active” in each case. In data set [2], the CC50 at 216 h turned out to be 47.7 µg/mL (≈ 104 µM).
Regarding `Cc1nnsc1/C(Br)=C(/NC(=O)c1ccccc1)C(=O)N1CCCCC1`, the values for the IC50 entry in the data set with Hepatitis B virus [1] and in the data set with Hepatitis B virus [3] (setting [7]) were “Not Active” and 9 µg/mL (≈ 20.7 µM), respectively. The CC50 at 216 h in data set [2] turned out to be 192 µg/mL (≈ 442 µM). Further, the selectivity ratio in data set [4] is 21.4.
Taken in the same sequence, the figures for `Cc1nnsc1/C(Br)=C(/NC(=O)c1ccccc1)C(=O)N1CCOCC1` were “Not Active”, 30.5 µg/mL (≈ 69.8 µM), 333 µg/mL (≈ 762 µM) and 10.9.
Regarding `Cc1nnsc1C(=O)N/C(C(=O)N1CCCCC1)=C(\Cl)c1ccccc1`, the IC50 was 12.3 µg/mL (≈ 31.4 µM) with Hepatitis B virus [5], “Not Active” in the data set with Hepatitis B virus [1] and “Not Active” in the data set with Hepatitis B virus [3] (hepg2 2.2.15). In addition, the selectivity ratio in data set [6] stood at 5.23. Moreover, in data set [2], the CC50 at 216 h was determined as 64.2 µg/mL (≈ 164 µM).
As to `Cc1nnsc1C(=O)N/C(C(=O)N1CCCCC1)=C(\Br)c1ccc(Cl)cc1`, the IC50 entry in the data set on Hepatitis B virus [1] was “Not Active”; in the data set with Hepatitis B virus [3] (setting [7]) it was 3.59 µg/mL (≈ 7.64 µM). Moreover, the CC50 at 216 h in data set [2] was determined as 17.8 µg/mL (≈ 37.9 µM). The selectivity ratio in data set [4] worked out at 4.96.
In the case of `Cc1nnsc1/C(Cl)=C(/NC(=O)c1ccccc1)C(=O)N1CCOCC1`, the IC50 result in the data set with Hepatitis B virus [1] and in the data set on Hepatitis B virus [3] (hepg2 2.2.15) was “Not Active” in each case. In addition, in data set [2], the CC50 at 216 h was 577 µg/mL (≈ 1470 µM).
For `CCN(CC)C(=O)/C(NC(=O)c1ccccc1)=C(/Br)c1snnc1C`, the IC50 result in the data set with Hepatitis B virus [1] and with Hepatitis B virus [3] (hepg2 2.2.15) was “Not Active” throughout. Besides, in data set [2], the CC50 at 216 h is 86.2 µg/mL (≈ 204 µM).
As to `Nc1ccn([C@@H]2CS[C@H](CO)O2)c(=O)n1` [LAMIVUDINE], the IC50 result is “Not Active” in the data set on Hepatitis B virus [1] and 14.8 µg/mL (≈ 64.6 µM) in the data set with Hepatitis B virus [3] (setting [7]). Moreover, the CC50 at 216 h in data set [2] stood at 962 µg/mL (≈ 4190 µM). The selectivity ratio in data set [4] turned out to be 65.
